According to ChEMBL document CHEMBL5649170, “Sustained microglial depletion with CSF1R inhibitor impairs parenchymal plaque development in an Alzheimer's disease model” (Nat Commun, 2019):
The source made the active and inactive calls. No cut-off for these calls is given here.

Columns and labels:
Mus musculus [1] = experiment: Antialzheimer activity in 5XFAD mouse assessed as appearance of CAA in […] cortex at 600 ppm administered as rodent chow starting from 1.5 months and measured after 5 months by immunolabeling based confocal microscopic analysis; type: functional, organism-based; conditions: route po, time 3.5 months
How it was run: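 5xFAD mice fed PLX3397 at 600 ppm in AIN-76A chow from 1.5 to 5 months of age; brain sections stained with Thio-S and immunolabeled for IBA1, imaged by confocal microscopy for vascular Thio-S deposits.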

[2] = Effect on Gls gene expression in wildtype mouse hippocampus assessed as percent change in Reads Per kilo base per Million mapped reads at 1200 ppm administered as rodent chow starting from 1.5 months and measured after 7 months by RNA-Seq analysis (reference value: 89.231 to 109.618 %); type: functional; conditions: route po, time 5.5 months, 4015 h
[3] = biological target: T1, Macrophage colony-stimulating factor 1 receptor (Mus musculus) (UniProt P09581); experiment: In vivo inhibition of CSF1R in wildtype mouse assessed as number of Iba1 positive cells per FOV in somatosensory cortex at 1200 ppm administered as rodent chow starting from 1.5 months to 4 months followed by compound removal and measured after 1 months by immunolabelling based confocal microscopic analysis (reference value: 304 to 351); type: functional; conditions: route po, time 2.5 months
T1 sequence (whole entry): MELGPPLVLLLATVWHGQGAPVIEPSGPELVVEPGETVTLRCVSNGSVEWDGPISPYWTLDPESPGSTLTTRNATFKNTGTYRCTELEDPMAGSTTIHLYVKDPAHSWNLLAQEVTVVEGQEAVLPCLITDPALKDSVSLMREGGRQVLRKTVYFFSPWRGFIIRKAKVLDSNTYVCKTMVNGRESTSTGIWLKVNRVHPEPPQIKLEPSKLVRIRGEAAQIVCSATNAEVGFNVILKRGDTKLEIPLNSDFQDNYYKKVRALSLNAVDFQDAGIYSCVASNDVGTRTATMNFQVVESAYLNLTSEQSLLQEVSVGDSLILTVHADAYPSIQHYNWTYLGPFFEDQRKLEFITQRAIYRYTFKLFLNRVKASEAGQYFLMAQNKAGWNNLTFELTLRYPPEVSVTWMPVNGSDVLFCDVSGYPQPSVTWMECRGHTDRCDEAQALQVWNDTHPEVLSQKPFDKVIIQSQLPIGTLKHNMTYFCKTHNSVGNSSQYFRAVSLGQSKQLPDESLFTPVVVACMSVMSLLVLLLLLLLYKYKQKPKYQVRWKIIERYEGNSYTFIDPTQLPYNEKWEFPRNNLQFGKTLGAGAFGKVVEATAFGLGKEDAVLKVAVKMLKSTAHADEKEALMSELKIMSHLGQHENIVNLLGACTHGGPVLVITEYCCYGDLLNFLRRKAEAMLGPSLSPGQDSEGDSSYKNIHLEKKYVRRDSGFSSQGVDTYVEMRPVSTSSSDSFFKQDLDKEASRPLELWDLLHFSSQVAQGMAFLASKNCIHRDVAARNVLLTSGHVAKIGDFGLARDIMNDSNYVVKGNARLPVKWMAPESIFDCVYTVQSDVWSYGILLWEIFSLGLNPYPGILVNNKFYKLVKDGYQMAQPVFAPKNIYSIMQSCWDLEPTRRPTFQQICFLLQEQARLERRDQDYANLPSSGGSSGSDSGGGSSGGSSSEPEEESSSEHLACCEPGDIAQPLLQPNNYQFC

[4] = AUC (0 to infinity) in monkey at 1.35 mg/kg, iv administered as single dose; type: ADME, organism-based, Macaca mulatta; conditions: rhesus monkey, in vivo
[5] = biological target: Tyrosine-protein kinase FRK (Homo sapiens, UniProt P42685); experiment: Inhibition of FRK (unknown origin)
[6] = biological target: NT-3 growth factor receptor (Homo sapiens, UniProt Q16288); experiment: Inhibition of NTRK3 (unknown origin)
[7] = Effect on Rnf217 gene expression in wildtype mouse hippocampus assessed as percent change in Reads Per kilo base per Million mapped reads at 1200 ppm administered as rodent chow starting from 1.5 months and measured after 7 months by RNA-Seq analysis (reference value: 92.169 to 103.245 %); type: functional; conditions: route po, time 5.5 months, 4015 h
[8] = Oral bioavailability in male rat at 45 mg/kg administered as single via gavage; type: ADME, organism-based; conditions: in vivo
Mus musculus [9] = experiment: Effect on APP processing pathway in wildtype mouse assessed as PS1 protein signal intensity in cortex at 1200 ppm administered as rodent starting from 1.5 months and measured after 7 months (reference value: 78.906 to 243.681 %); type: functional; conditions: route po, time 5.5 months, 4015 h
[10] = Effect on Csf1r RPKM gene expression in 5XFAD mouse thalamus at 1200 ppm administered as rodent chow starting from 1.5 months and measured after 7 months by RNA-Seq analysis (reference value: 27.112 to 32.871 RPKM); type: functional; conditions: route po, time 5.5 months, 4015 h
[11] = biological target: Eukaryotic elongation factor 2 kinase (Homo sapiens, UniProt O00418); experiment: Inhibition of EEF2K (unknown origin)
[12] = biological target: Beta-adrenergic receptor kinase 1 (Homo sapiens, UniProt P25098); experiment: Inhibition of ADRBK1 (unknown origin)
[13] = biological target: Phosphorylase b kinase gamma catalytic chain, liver/testis isoform (Homo sapiens, UniProt P15735); experiment: Inhibition of PHKG2 (unknown origin)
[14] = Effect on Spi1 gene expression in 5XFAD mouse thalamus at 1200 ppm administered as rodent chow starting from 1.5 months and measured after 7 months by RNA-Seq analysis (reference value: 2.107 to 3.285 RPKM); type: functional; conditions: route po, time 5.5 months, 4015 h
SRSF protein kinase 1 = SRSF protein kinase 1 (Homo sapiens, UniProt Q96SB4); experiment: Inhibition of SRPK1 (unknown origin)
[15] = Effect on ccl6 gene expression in wild type mouse cortex at 1200 ppm administered as rodent chow starting from 1.5 months and measured after 7 months by RNA-Seq analysis (reference value: 0.280 to 1.162 RPKM); type: functional; conditions: route po, time 5.5 months, 4015 h
[16] = biological target: Phosphatidylinositol 4-kinase beta (Homo sapiens, UniProt Q9UBF8); experiment: Inhibition of PI4KB (unknown origin)
[17] = biological target: Calcium/calmodulin-dependent protein kinase type II subunit delta (Homo sapiens, UniProt Q13557); experiment: Inhibition of CAMK2D (unknown origin)
[18] = Effect on Nrg3 gene expression in wildtype mouse hippocampus assessed as percent change in Reads Per kilo base per Million mapped reads at 1200 ppm administered as rodent chow starting from 1.5 months and measured after 7 months by RNA-Seq analysis (reference value: 84.058 to 111.732 %); type: functional; conditions: route po, time 5.5 months, 4015 h
[19] = biological target: Leucine-rich repeat serine/threonine-protein kinase 2 (Homo sapiens, UniProt Q5S007); experiment: Inhibition of LRRK2 (unknown origin)
Mus musculus [20] = experiment: Antialzheimer activity in wildtype mouse assessed as number of Iba positive cells per FOV in somatosensory cortex at 1200 ppm administered as rodent chow starting from 1.5 months and measured after 7 months (reference value: 371 to 472); type: functional; conditions: route po, time 5.5 months, 4015 h
[21] = biological target: Megakaryocyte-associated tyrosine-protein kinase (Homo sapiens, UniProt P42679); experiment: Inhibition of MATK (unknown origin)
[22] = Toxicity in wildtype mouse assessed as time spent in closed arm at 1200 ppm administered as rodent chow for 10 to 24 weeks by Elevated plus maze test (reference value: 73.3 to 220.6 sec); conditions: in vivo, po, time 10-24 weeks

Beta-adrenergic receptor kinase 1, sequence (P25098 whole entry, canonical isoform): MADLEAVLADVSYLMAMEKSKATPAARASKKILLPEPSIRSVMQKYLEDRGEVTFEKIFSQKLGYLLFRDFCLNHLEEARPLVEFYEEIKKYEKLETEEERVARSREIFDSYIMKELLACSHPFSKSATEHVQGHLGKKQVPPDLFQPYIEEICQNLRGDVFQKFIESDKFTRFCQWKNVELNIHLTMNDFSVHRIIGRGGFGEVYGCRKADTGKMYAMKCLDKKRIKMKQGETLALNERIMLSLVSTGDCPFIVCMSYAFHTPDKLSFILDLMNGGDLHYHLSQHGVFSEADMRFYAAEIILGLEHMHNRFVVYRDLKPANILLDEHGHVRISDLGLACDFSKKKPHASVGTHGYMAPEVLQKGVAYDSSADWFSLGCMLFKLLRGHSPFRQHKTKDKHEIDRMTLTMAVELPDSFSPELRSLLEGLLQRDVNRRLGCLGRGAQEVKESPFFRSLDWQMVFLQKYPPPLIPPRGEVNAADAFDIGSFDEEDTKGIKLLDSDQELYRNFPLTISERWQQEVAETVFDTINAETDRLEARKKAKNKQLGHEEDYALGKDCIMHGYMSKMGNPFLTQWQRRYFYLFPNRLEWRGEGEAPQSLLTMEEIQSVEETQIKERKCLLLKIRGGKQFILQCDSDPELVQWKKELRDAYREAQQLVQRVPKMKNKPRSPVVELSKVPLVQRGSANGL
Eukaryotic elongation factor 2 kinase, sequence (O00418 whole entry): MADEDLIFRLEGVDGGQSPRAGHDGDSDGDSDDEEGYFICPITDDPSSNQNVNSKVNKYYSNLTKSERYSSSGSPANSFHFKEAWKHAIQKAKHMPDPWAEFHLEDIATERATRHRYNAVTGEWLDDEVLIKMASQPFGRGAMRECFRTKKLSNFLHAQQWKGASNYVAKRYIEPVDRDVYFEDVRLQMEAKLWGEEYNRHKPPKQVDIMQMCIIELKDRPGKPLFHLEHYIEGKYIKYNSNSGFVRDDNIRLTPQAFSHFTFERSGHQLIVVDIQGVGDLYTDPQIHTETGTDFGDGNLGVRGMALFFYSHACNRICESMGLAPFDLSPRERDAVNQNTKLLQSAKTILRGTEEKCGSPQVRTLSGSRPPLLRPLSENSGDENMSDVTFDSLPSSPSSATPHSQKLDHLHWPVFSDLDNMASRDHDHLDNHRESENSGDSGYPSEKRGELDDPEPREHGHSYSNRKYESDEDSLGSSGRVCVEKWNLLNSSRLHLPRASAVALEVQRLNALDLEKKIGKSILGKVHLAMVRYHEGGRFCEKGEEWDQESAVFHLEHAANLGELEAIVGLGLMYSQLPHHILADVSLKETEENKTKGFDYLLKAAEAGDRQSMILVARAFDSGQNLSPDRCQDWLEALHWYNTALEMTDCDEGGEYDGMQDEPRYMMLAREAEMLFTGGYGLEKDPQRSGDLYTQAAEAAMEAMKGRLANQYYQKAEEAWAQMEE
Phosphatidylinositol 4-kinase beta, sequence (Q9UBF8 whole entry): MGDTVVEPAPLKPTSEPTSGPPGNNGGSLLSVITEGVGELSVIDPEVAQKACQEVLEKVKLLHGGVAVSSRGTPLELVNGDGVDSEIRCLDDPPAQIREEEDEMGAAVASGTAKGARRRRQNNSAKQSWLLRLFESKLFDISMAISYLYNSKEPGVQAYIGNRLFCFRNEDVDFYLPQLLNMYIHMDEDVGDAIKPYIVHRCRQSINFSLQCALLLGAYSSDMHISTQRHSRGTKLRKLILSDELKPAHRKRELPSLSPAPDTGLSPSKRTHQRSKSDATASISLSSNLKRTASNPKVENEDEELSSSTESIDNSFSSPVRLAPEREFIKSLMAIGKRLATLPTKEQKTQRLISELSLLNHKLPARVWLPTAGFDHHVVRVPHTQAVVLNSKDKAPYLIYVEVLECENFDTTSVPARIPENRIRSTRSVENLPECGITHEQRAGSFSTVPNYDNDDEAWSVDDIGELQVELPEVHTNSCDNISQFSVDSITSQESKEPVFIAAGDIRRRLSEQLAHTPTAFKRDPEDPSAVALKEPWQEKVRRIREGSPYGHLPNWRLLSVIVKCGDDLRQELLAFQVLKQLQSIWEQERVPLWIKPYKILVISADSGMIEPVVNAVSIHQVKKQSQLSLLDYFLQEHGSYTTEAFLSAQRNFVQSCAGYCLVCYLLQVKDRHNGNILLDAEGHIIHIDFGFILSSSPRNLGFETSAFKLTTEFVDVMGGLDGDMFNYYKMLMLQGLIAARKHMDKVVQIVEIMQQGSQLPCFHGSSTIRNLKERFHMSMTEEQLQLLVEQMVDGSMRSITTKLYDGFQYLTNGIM
Megakaryocyte-associated tyrosine-protein kinase, sequence (P42679 whole entry): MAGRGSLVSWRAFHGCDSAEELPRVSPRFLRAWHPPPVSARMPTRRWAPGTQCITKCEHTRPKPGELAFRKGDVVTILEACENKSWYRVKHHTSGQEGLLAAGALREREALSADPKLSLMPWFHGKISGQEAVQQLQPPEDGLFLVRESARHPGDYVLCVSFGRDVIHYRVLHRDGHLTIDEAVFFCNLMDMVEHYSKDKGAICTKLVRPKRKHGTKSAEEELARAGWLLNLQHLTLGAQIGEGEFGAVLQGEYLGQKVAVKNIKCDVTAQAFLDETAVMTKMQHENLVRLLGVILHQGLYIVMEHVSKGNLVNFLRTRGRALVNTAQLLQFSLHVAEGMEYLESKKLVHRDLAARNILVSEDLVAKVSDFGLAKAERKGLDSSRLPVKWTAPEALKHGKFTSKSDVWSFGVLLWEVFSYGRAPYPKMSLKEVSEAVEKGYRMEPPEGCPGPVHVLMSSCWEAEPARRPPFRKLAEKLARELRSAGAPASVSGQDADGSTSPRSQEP
SRSF protein kinase 1, sequence (Q96SB4 whole entry): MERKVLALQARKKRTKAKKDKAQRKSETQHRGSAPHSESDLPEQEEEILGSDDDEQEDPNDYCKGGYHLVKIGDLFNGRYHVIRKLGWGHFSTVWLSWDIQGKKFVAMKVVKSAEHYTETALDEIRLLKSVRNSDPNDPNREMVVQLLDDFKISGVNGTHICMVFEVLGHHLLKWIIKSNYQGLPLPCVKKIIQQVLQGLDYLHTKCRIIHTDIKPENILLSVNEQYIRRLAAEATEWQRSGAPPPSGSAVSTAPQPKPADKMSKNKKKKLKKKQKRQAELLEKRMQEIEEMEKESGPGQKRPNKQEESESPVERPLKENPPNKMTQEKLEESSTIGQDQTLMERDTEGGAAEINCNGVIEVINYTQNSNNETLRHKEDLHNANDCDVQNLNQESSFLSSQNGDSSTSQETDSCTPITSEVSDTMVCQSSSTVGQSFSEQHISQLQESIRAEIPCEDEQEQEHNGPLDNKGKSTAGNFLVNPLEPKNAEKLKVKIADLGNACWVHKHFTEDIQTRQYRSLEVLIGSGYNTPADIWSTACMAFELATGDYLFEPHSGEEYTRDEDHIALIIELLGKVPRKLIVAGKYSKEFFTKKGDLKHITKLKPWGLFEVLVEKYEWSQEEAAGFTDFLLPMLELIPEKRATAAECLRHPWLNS
Tyrosine-protein kinase FRK, sequence (P42685 whole entry): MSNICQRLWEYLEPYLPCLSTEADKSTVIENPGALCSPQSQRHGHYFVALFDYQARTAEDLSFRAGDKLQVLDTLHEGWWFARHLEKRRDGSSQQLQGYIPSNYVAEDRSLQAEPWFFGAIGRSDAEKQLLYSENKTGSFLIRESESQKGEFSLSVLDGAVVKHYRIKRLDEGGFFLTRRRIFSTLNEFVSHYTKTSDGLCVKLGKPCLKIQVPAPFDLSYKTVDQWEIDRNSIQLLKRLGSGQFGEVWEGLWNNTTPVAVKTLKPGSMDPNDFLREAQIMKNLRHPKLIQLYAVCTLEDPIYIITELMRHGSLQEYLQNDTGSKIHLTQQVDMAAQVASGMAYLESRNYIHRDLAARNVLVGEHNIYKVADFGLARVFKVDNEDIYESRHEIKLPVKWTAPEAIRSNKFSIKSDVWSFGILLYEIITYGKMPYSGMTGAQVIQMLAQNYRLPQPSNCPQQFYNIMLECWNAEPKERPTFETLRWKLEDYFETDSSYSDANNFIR
Calcium/calmodulin-dependent protein kinase type II subunit delta, sequence (Q13557 whole entry): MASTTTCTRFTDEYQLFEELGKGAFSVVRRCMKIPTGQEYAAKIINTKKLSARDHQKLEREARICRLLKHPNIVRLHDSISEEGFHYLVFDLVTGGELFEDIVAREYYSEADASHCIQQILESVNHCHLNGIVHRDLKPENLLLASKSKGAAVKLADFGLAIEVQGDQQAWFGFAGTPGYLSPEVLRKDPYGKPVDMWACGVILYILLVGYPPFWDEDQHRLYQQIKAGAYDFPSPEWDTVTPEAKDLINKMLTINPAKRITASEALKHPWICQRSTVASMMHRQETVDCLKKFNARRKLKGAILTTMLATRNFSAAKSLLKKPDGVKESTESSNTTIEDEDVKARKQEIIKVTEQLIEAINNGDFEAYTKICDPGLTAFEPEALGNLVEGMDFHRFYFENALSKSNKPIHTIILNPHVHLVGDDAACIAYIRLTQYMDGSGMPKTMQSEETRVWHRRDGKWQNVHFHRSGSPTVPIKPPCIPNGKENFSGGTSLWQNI
Phosphorylase b kinase gamma catalytic chain, liver/testis isoform, sequence (P15735 whole entry, canonical isoform): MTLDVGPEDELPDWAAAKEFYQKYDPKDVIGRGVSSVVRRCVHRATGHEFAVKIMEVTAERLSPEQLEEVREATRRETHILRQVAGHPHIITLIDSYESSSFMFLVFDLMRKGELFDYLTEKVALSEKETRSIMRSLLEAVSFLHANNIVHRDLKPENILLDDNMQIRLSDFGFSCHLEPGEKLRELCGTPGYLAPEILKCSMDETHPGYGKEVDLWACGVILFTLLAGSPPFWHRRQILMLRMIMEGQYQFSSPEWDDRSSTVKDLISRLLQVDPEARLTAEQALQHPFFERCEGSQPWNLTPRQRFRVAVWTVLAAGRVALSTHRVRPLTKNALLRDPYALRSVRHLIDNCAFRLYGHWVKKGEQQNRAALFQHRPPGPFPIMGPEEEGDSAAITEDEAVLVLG

FC(F)(F)c1ccc(CNc2ccc(Cc3c[nH]c4ncc(Cl)cc34)cn2)cn1 [PEXIDARTINIB]
Activity (Mus musculus [1]): Active

COc1ncc(F)cc1CNc1ccc(Cc2c[nH]c3ncc(C)cc23)c(F)n1 [PLX-5622]
Activity [2]: 68.459%
Activity [3]: 108
AUC(0-inf) [4]: 2100 ng·h/mL
IC50 [5]: > 1000 nM
IC50 [6]: > 1000 nM
Activity [7]: 69.868%
bioavailability [8]: 95%
Activity (Mus musculus [9]): 99.34%
Activity [10]: 0.221 RPKM
IC50 [11]: > 1000 nM
IC50 [12]: > 1000 nM
IC50 [13]: > 1000 nM
Activity [14]: 0 RPKM
IC50 (SRSF protein kinase 1): > 1000 nM
Activity [15]: 0 RPKM
IC50 [16]: > 1000 nM
IC50 [17]: > 1000 nM
Activity [18]: 59.872%
IC50 [19]: > 1000 nM
Activity (Mus musculus [20]): 1
IC50 [21]: > 1000 nM
Time [22]: 90.5 s
